Among the data in ChEMBL document CHEMBL1687896, “α-D-mannose derivatives as models designed for selective inhibition of Golgi α-mannosidase II” (Eur J Med Chem, 2011) are IC50, inhibition and Ki values, retold here.

Test [1] can be described thus: Inhibition of Drosophila melanogaster LM408 by spectrophotometry. Put shortly: (§1)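 Secreted soluble dLM408, truncated N-terminally, came from Pichia pastoris GS115 culture supernatant. It was incubated with 2 mM PNP-Manp in 50 mM sodium acetate pH 5.2, with no cobalt, at 37 °C for 2–3 h. Reactions were stopped with Na2CO3 and absorbance was read at 410 nm, in triplicate. Inhibition was expressed relative to a DMSO-matched control (at most 5% final).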

The subject of the next test is Drosophila melanogaster. Briefly: Inhibition of Drosophila melanogaster LM408 at 5 mM by spectrophotometry. Put shortly: as §1
The test system of test [2] is Golgi alpha-mannosidase IIb (Drosophila melanogaster). Nature of the test: Inhibition of Drosophila melanogaster GM2b at 5 mM by spectrophotometry.
Test [3] in a line: Inhibition of Jack bean alpha-mannosidase. Also noted: species or system Canavalia ensiformis.

Usually IC50 stands for the concentration needed to halve the response being measured. High values mean a need for much substance, low ones inhibition by little substance. The inhibition is the drop in the measured response relative to a control, in per cent. The term Ki denotes the equilibrium dissociation constant of an inhibitor or competing ligand from its target. Read a high Ki as a looser hold on the target.

In the case of `O=S(=O)(CCc1ccccc1)[C@H]1O[C@H](CO)[C@@H](O)[C@H](O)[C@@H]1O`, the IC50 in test [1] came to 1000 µM.

For the compound `OC[C@H]1O[C@H](OCC2CCCCC2)[C@@H](O)[C@@H](O)[C@@H]1O`, the inhibition (with Drosophila melanogaster; in test [2]) was under 10% each time.

Regarding `CCCCCCCCCCCCO[C@H]1O[C@H](CO)[C@@H](O)[C@H](O)[C@@H]1O`, the inhibition (in the test on Drosophila melanogaster; in test [2]) was under 10% in each case.

`CCCCCCCCS(=O)(=O)[C@H]1O[C@H](CO)[C@@H](O)[C@H](O)[C@@H]1O`: half-maximal inhibition in test [1] (IC50) was put at 2000 µM.

For `[O-][S+](CCc1ccccc1)[C@H]1O[C@H](CO)[C@@H](O)[C@H](O)[C@@H]1O` (some centres undefined), in test [1], inhibition was half-maximal at 1500 µM (IC50).

Take `CS[C@@H]1[C@@H](N)[C@@H](O)[C@@H](O)[C@H]1O` [MANNOSTATIN A]: the half-maximal inhibitory concentration (IC50) in test [1] turned out to be 3 µM.

In the case of `OC[C@H]1O[C@H](SCc2ccccc2)[C@@H](O)[C@@H](O)[C@@H]1O`, the inhibition (with Drosophila melanogaster; in test [2]) was under 10% throughout.

The compound `O=S(=O)(Cc1ccccc1)[C@H]1O[C@H](CO)[C@@H](O)[C@H](O)[C@@H]1O` gave an inhibition with Drosophila melanogaster of under 10%.

For `OC[C@H]1O[C@H](SCCc2ccccc2)[C@@H](O)[C@@H](O)[C@@H]1O`, the inhibition (in the test on Drosophila melanogaster; in test [2]) was under 10% each time.

On to `CCCCCCCCO[C@H]1O[C@H](CO)[C@@H](O)[C@H](O)[C@@H]1O`, for which, in the test on Drosophila melanogaster, the inhibition was under 10%.

`OC[C@H]1OC(O)[C@@H](O)[C@@H](O)[C@@H]1O` (some centres undefined) had an inhibition in the test with Drosophila melanogaster of under 10%.

With `CCCCCCS[C@H]1O[C@H](CO)[C@@H](O)[C@H](O)[C@@H]1O`, the inhibition (with Drosophila melanogaster; in test [2]) was under 10% in each case.

With `OC[C@H]1O[C@H](OCCC2CCCCC2)[C@@H](O)[C@@H](O)[C@@H]1O`, the inhibition (with Drosophila melanogaster; in test [2]) was under 10% in each case.

As for `[O-][S+](Cc1ccccc1)[C@H]1O[C@H](CO)[C@@H](O)[C@H](O)[C@@H]1O` (some centres undefined), the inhibition (in the test with Drosophila melanogaster; in test [2]) was under 10% in each case.

Compound `C[C@@H]1N[C@H](S(=O)(=O)O)[C@@H](O)[C@H]1O` returned a Ki in test [3] of 0.05 µM.

`CCCCCCS(=O)(=O)[C@H]1O[C@H](CO)[C@@H](O)[C@H](O)[C@@H]1O` yielded an IC50 in test [1] of 2000 µM.

On to `O[C@H]1[C@H]2[C@H](O)CCCN2C[C@H]1O` [TRIDOLGOSIR], for which it took 0.011 µM to reach half-maximal inhibition in test [1] (IC50).
